Assay results as given in ChEMBL document CHEMBL4049407, “Positional Scanning Identifies the Molecular Determinants of a High Affinity Multi-Leucine Inhibitor for Furin and PACE4” (J Med Chem, 2017).
Calls of active or inactive are those of the source. The rule behind the calls is not given here. Peptide text beside a SMILES is read from it. * marks the point of attachment. NH(4-amidinobenzyl) = N=C(N)c1ccc(CN*)cc1

Legend:
[1] = tested on: LNCaP; assay: Antiproliferative activity against human LNCAP cells assessed as reduction in metabolic activity after 72 hrs by MTT assay; assay type: functional, cell-based
Procedure, shortened: (§1)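 Cells kept at 37°C, 5% CO2 in RPMI 1640 (DU145 with 5% FBS, 1500 cells/well; LNCaP with 10% FBS, 2500 cells/well) on poly-L-lysine coated plates. Peptides added 24 h after plating in fresh serum medium at 0, 1, 10, 25, 50, 75, 100, 250 µM for 72 h. MTT 1 mg/mL final for 4 h; formazan dissolved in 2-propanol HCl. Signal normalised to water vehicle; IC50 from dose-response curves.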

[2] = biological target: Furin (Homo sapiens, UniProt P09958); assay: Inhibition of recombinant human furin expressed in drosophila S2 cells using pyrGlu-Arg-Thr-Lys-Arg-7-amido-4-methylcoumarin as substrate after 60 mins by spectrofluorometry method; assay type: cell-based
Sequence of Furin (P09958 whole entry): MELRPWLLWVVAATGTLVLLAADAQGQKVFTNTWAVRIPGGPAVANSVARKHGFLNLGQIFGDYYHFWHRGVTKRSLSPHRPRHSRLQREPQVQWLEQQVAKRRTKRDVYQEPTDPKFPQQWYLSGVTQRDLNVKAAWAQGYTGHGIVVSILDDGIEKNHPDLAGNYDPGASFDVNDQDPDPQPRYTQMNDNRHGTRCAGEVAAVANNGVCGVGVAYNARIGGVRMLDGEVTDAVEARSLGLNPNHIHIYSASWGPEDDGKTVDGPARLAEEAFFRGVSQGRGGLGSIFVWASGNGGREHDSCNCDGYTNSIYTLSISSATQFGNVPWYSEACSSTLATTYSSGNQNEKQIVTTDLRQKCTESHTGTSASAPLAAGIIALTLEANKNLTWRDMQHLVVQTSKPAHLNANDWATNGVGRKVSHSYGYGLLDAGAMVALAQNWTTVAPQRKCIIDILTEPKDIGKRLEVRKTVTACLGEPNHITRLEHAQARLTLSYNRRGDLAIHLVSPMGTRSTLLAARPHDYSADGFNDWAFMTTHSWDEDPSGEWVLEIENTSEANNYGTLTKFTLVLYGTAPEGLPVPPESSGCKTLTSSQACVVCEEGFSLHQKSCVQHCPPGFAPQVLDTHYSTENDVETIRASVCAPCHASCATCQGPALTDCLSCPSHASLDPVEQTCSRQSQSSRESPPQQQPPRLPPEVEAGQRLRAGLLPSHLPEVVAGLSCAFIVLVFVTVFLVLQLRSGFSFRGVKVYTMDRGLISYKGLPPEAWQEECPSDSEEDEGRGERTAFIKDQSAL
Procedure, shortened: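 Human recombinant purified furin at 2 units/100 µL (0.54 nM), in 100 mM HEPES pH 7.5, 1 mM CaCl2, 1 mM β-mercaptoethanol, 1.8 mg/mL BSA. His-containing peptides run instead in 20 mM BisTris pH 6.5 with the same additives. Substrate 100 µM, KM 5.04 µM. Inhibitor 1 nM to 10 µM; 60 min at 37°C. Fluorescence ex 370 / em 460 nm. Ki by Morrison equation; triplicate experiments, mean ± SD.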

[3] = biological target: T1, Proprotein convertase subtilisin/kexin type 6 (Homo sapiens, UniProt P29122); assay: Inhibition of recombinant human PACE4 expressed in drosophila S2 cells using pyrGlu-Arg-Thr-Lys-Arg-7-amido-4-methylcoumarin as substrate after 60 mins by spectrofluorometry method; assay type: cell-based
T1 sequence (P29122 whole entry): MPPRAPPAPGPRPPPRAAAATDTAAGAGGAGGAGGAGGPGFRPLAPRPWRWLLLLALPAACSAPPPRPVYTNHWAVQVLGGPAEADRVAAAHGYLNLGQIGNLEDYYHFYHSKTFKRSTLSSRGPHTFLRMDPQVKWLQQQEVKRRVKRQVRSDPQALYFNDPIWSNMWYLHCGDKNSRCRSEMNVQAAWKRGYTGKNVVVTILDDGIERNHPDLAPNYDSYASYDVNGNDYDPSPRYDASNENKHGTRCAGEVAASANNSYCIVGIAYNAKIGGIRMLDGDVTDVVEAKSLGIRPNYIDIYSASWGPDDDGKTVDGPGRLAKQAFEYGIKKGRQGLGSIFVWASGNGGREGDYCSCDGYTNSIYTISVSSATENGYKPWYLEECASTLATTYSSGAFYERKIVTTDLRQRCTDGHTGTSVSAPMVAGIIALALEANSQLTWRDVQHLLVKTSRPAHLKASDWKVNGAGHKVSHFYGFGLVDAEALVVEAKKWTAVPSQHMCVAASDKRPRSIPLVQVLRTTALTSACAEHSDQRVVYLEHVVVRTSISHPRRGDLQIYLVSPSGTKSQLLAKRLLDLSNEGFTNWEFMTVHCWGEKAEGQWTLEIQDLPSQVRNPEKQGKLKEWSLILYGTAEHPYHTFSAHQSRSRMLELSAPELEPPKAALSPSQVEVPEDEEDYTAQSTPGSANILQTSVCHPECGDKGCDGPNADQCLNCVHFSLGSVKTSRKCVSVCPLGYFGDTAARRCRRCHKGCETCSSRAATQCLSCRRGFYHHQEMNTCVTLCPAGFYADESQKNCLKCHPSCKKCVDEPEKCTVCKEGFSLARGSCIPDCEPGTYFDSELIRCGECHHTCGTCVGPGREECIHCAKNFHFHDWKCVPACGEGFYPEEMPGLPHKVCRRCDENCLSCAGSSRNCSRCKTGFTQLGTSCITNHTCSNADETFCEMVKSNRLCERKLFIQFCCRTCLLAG
Procedure, shortened: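 Human recombinant purified PACE4 at 2 units/100 µL (20.18 nM), in 20 mM BisTris pH 6.5, 1 mM CaCl2, 1.8 mg/mL BSA. Substrate 100 µM, KM 4.035 µM. Inhibitor 1 nM to 10 µM; 60 min at 37°C. Fluorescence ex 370 / em 460 nm. Ki by Morrison tight-binding equation; three independent experiments, mean ± SD.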

[4] = tested on: DU-145; assay: Antiproliferative activity against human DU145 cells assessed as reduction in metabolic activity after 72 hrs by MTT assay; assay type: functional, cell-based; conditions: DU-145, 72 h; procedure, shortened: as §1
[5] = species: Homo sapiens; assay: Selectivity index, ratio of Ki for recombinant human furin expressed in drosophila S2 cells to Ki for recombinant human PACE4 expressed in drosophila S2 cells; assay type: cell-based
Procedure, shortened: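 Ratio Ki(furin)/Ki(PACE4). […] PACE4 buffer was BisTris pH 6.5; furin buffer was HEPES pH 7.5, or BisTris pH 6.5 for His peptides. Ki fitted by Morrison equation from three independent experiments.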

[6] = tested on: DU-145; assay: Antiproliferative activity against human DU145 cells assessed as reduction in metabolic activity at 25 to 100 uM after 72 hrs by MTT assay; assay type: functional, cell-based
Procedure, shortened: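 First-pass MTT screen of each library peptide on DU145 cells (RPMI 1640, 5% FBS, 1500 cells/well, poly-L-lysine plates). Peptides added 24 h after seeding at 25, 50 and 100 µM in fresh serum medium for 72 h. MTT 1 mg/mL for 4 h; 2-propanol HCl solubilisation. Activity normalised to water vehicle. Mean ± SEM of at least two independent experiments.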

SMILES | IC50 [1] [nM] | Ki [2] [nM] | Ki [3] [nM] | IC50 [4] [nM] | Ratio Ki [5] | Activity [6]
CC[C@H](C)[C@H](NC(=O)[C@H](CC(C)C)NC(=O)[C@@H](CC(C)C)NC(C)=O)C(=O)N[C@H](C(=O)N[C@@H](CCCNC(=N)N)C(=O)N[C@H](C(=O)N[C@@H](CCCCN)C(=O)NCc1ccc(C(=N)N)cc1)C(C)C)[C@@H](C)CC | 60000 | 11.7 | 14 | 37000 | 0.8 | –
CC[C@H](C)[C@H](NC(=O)[C@H](CC(C)C)NC(=O)[C@H](CC(C)C)NC(C)=O)C(=O)N[C@H](C(=O)N[C@@H](CCCNC(=N)N)C(=O)N[C@H](C(=O)N[C@@H](CCCCN)C(=O)NCc1ccc(C(=N)N)cc1)C(C)C)[C@@H](C)CC | 30000 | 8.1 | 9.8 | 20000 | 0.8 | –
CC(=O)N[C@@H](CC(=O)O)C(=O)N[C@@H](CC(C)C)C(=O)N[C@@H](CC(C)C)C(=O)N[C@@H](CC(C)C)C(=O)N[C@@H](CCCNC(=N)N)C(=O)N[C@H](C(=O)N[C@@H](CCCCN)C(=O)NCc1ccc(C(=N)N)cc1)C(C)C (Ac-DLLLRVK-{NH(4-amidinobenzyl)}) | 40000 | 8 | 12 | 90000 | 0.7 | –
CC(=O)N[C@@H](CCC(=O)O)C(=O)N[C@@H](CC(C)C)C(=O)N[C@@H](CC(C)C)C(=O)N[C@@H](CC(C)C)C(=O)N[C@@H](CCCNC(=N)N)C(=O)N[C@H](C(=O)N[C@@H](CCCCN)C(=O)NCc1ccc(C(=N)N)cc1)C(C)C (Ac-ELLLRVK-{NH(4-amidinobenzyl)}) | 120000 | 7 | 8 | 150000 | 0.9 | –
CC(=O)N[C@@H](Cc1ccccc1)C(=O)N[C@@H](CC(C)C)C(=O)N[C@@H](CC(C)C)C(=O)N[C@@H](CC(C)C)C(=O)N[C@@H](CCCNC(=N)N)C(=O)N[C@H](C(=O)N[C@@H](CCCCN)C(=O)NCc1ccc(C(=N)N)cc1)C(C)C (Ac-FLLLRVK-{NH(4-amidinobenzyl)}) | 41000 | 9 | 9 | 30000 | 1 | –
CC[C@H](C)[C@H](NC(C)=O)C(=O)N[C@@H](CC(C)C)C(=O)N[C@@H](CC(C)C)C(=O)N[C@@H](CC(C)C)C(=O)N[C@@H](CCCNC(=N)N)C(=O)N[C@H](C(=O)N[C@@H](CCCCN)C(=O)NCc1ccc(C(=N)N)cc1)C(C)C (Ac-ILLLRVK-{NH(4-amidinobenzyl)}) | 40000 | 5 | 5 | 27000 | 1 | –
CC(=O)N[C@@H](CC(C)C)C(=O)N[C@@H](Cc1ccccc1)C(=O)N[C@@H](CC(C)C)C(=O)N[C@@H](CC(C)C)C(=O)N[C@@H](CCCNC(=N)N)C(=O)N[C@H](C(=O)N[C@@H](CCCCN)C(=O)NCc1ccc(C(=N)N)cc1)C(C)C (Ac-LFLLRVK-{NH(4-amidinobenzyl)}) | 31000 | 7 | 8 | 36000 | 0.9 | –
CC[C@H](C)[C@H](NC(=O)[C@H](CC(C)C)NC(C)=O)C(=O)N[C@@H](CC(C)C)C(=O)N[C@@H](CC(C)C)C(=O)N[C@@H](CCCNC(=N)N)C(=O)N[C@H](C(=O)N[C@@H](CCCCN)C(=O)NCc1ccc(C(=N)N)cc1)C(C)C (Ac-LILLRVK-{NH(4-amidinobenzyl)}) | 40000 | 2 | 2.5 | 31000 | 0.8 | –
CC(=O)N[C@@H](CC(C)C)C(=O)N[C@@H](CC(C)C)C(=O)N[C@@H](Cc1ccccc1)C(=O)N[C@@H](CC(C)C)C(=O)N[C@@H](CCCNC(=N)N)C(=O)N[C@H](C(=O)N[C@@H](CCCCN)C(=O)NCc1ccc(C(=N)N)cc1)C(C)C (Ac-LLFLRVK-{NH(4-amidinobenzyl)}) | 40000 | 5 | 16 | 38000 | 0.3 | –
CC(=O)N[C@@H](CC(C)C)C(=O)N[C@H](C(=O)N[C@@H](CC(C)C)C(=O)N[C@@H](CC(C)C)C(=O)N[C@@H](CCCNC(=N)N)C(=O)N[C@H](C(=O)N[C@@H](CCCCN)C(=O)NCc1ccc(C(=N)N)cc1)C(C)C)[C@@H](C)O (Ac-LTLLRVK-{NH(4-amidinobenzyl)}) | – | 1.7 | 1 | – | 1.7 | inactive
CC(=O)N[C@@H](CC(C)C)C(=O)N[C@H](C(=O)N[C@@H](CC(C)C)C(=O)N[C@@H](CC(C)C)C(=O)N[C@@H](CCCNC(=N)N)C(=O)N[C@H](C(=O)N[C@@H](CCCCN)C(=O)NCc1ccc(C(=N)N)cc1)C(C)C)C(C)C (Ac-LVLLRVK-{NH(4-amidinobenzyl)}) | – | 2 | 2 | – | 1 | inactive
CC(=O)N[C@@H](CC(C)C)C(=O)N[C@@H](Cc1ccc(O)cc1)C(=O)N[C@@H](CC(C)C)C(=O)N[C@@H](CC(C)C)C(=O)N[C@@H](CCCNC(=N)N)C(=O)N[C@H](C(=O)N[C@@H](CCCCN)C(=O)NCc1ccc(C(=N)N)cc1)C(C)C (Ac-LYLLRVK-{NH(4-amidinobenzyl)}) | – | 3 | 4 | – | 0.8 | inactive
CSCC[C@H](NC(C)=O)C(=O)N[C@@H](CC(C)C)C(=O)N[C@@H](CC(C)C)C(=O)N[C@@H](CC(C)C)C(=O)N[C@@H](CCCNC(=N)N)C(=O)N[C@H](C(=O)N[C@@H](CCCCN)C(=O)NCc1ccc(C(=N)N)cc1)C(C)C (Ac-MLLLRVK-{NH(4-amidinobenzyl)}) | – | 6 | 6 | – | 1 | inactive
CC(=O)N[C@@H](CC(N)=O)C(=O)N[C@@H](CC(C)C)C(=O)N[C@@H](CC(C)C)C(=O)N[C@@H](CC(C)C)C(=O)N[C@@H](CCCNC(=N)N)C(=O)N[C@H](C(=O)N[C@@H](CCCCN)C(=O)NCc1ccc(C(=N)N)cc1)C(C)C (Ac-NLLLRVK-{NH(4-amidinobenzyl)}) | – | 3.1 | 6 | – | 0.5 | inactive
CC(=O)N1CCC[C@H]1C(=O)N[C@@H](CC(C)C)C(=O)N[C@@H](CC(C)C)C(=O)N[C@@H](CC(C)C)C(=O)N[C@@H](CCCNC(=N)N)C(=O)N[C@H](C(=O)N[C@@H](CCCCN)C(=O)NCc1ccc(C(=N)N)cc1)C(C)C (Ac-PLLLRVK-{NH(4-amidinobenzyl)}) | – | 1.1 | 3 | – | 0.4 | inactive
CC(=O)N[C@@H](CCCNC(=N)N)C(=O)N[C@@H](CC(C)C)C(=O)N[C@@H](CC(C)C)C(=O)N[C@@H](CC(C)C)C(=O)N[C@@H](CCCNC(=N)N)C(=O)N[C@H](C(=O)N[C@@H](CCCCN)C(=O)NCc1ccc(C(=N)N)cc1)C(C)C (Ac-RLLLRVK-{NH(4-amidinobenzyl)}) | – | 1.1 | 0.6 | – | 1.8 | inactive
